The results in this text go back to ChEMBL document CHEMBL1150387, “Development and experimental validation of a docking strategy for the generation of kinase-targeted libraries” (J Med Chem, 2008).

The target of assay [1] is Calcium/calmodulin-dependent protein kinase type II subunit alpha (Homo sapiens) (UniProt Q9UQM7). The assay can be described thus: Inhibition of CaMK2alpha at 10 uM by HTRF assay relative to control. The gist of the method: (§1)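 HTRF kinase assay, one panel of kinases. Inhibitor stock 50 µM in 100% DMSO; tested at 10 µM. ATP and substrate at final levels near Km. Final buffer: 50 mM Hepes/NaOH pH 7.4, 40 µM Na3VO4, 0.005% Tween-20, 1 mM DTT, MnCl2 or MgCl2 at kinase-dependent levels. Started by adding ATP/substrate. Reaction run at room temperature, time varied by kinase. Detection mix in 50 mM Hepes pH 7.4, 0.1% BSA, 150 mM KF, incubated ≥1 h at room temperature. Activity expressed as % of uninhibited control; n=2.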
Chain of Calcium/calmodulin-dependent protein kinase type II subunit alpha (Homo sapiens) (Q9UQM7 whole entry): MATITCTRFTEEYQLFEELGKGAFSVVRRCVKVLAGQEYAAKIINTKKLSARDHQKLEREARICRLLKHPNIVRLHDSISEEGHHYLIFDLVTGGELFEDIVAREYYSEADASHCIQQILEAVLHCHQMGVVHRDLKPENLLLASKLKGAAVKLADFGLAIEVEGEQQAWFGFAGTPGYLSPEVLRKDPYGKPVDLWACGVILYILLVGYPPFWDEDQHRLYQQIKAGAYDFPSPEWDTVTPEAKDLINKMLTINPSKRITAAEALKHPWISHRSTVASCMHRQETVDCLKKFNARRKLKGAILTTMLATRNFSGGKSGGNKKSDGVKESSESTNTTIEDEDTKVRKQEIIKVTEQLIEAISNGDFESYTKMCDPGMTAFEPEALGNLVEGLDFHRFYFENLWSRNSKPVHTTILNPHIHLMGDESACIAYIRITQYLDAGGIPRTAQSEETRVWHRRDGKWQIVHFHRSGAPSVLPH
For orientation: TR-FRET usually uses a lanthanide donor and a delayed reading to cut background.

Assay [2] addresses Fibroblast growth factor receptor 1 (Homo sapiens) (UniProt P11362). As to the kind of experiment: Inhibition of FGFR1 at 10 uM by HTRF assay relative to control. The gist of the method:
as §1

The target in assay [3] is Insulin-like growth factor 1 receptor (Homo sapiens) (UniProt P08069). As to the kind of experiment: Inhibition of IGF1R at 10 uM by HTRF assay relative to control. The gist of the method:
as §1

Assay [4] concerns the target Protein kinase C gamma type (Homo sapiens) (UniProt P05129). As to the kind of experiment: Inhibition of PKCgamma at 10 uM by HTRF assay relative to control. The procedure, abridged: as §1
Assay [5] can be described thus: Inhibition of AMPKalpha at 10 uM by HTRF assay relative to control. The procedure, abridged:
as §1

For assay [6], the target named is High affinity nerve growth factor receptor (Homo sapiens) (UniProt P04629). The assay can be described thus: Inhibition of TrkA at 10 uM by HTRF assay relative to control. The procedure, abridged:
as §1

The target of assay [7] is T1, Inhibitor of nuclear factor kappa-B kinase subunit beta (Homo sapiens) (UniProt O14920).
T1 sequence (whole entry): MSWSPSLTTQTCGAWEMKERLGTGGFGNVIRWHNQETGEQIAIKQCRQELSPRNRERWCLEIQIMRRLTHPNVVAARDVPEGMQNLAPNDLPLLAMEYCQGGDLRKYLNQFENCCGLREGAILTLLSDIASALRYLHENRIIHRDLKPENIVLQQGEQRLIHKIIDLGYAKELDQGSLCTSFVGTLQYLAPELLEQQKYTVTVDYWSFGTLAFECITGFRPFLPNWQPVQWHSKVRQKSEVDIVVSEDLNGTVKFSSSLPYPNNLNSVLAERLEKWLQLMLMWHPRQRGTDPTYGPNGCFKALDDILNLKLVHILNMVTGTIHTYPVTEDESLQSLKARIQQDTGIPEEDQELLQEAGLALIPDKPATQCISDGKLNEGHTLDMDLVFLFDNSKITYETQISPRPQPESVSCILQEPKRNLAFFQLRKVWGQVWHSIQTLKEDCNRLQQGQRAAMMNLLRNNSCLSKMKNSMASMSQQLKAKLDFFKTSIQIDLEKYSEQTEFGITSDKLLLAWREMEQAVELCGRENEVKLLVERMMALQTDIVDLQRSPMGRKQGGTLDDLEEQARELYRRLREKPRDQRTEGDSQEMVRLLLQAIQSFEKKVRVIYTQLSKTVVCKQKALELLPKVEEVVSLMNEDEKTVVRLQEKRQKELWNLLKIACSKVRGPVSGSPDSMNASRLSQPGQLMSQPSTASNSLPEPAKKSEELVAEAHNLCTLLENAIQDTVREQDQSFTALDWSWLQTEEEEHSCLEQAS
As to the kind of experiment: Inhibition of IKK-beta at 10 uM by HTRF assay relative to control. The procedure, abridged: as §1

The target in assay [8] is T2, Serine/threonine-protein kinase Chk1 (Homo sapiens) (UniProt O14757).
T2 sequence (whole entry): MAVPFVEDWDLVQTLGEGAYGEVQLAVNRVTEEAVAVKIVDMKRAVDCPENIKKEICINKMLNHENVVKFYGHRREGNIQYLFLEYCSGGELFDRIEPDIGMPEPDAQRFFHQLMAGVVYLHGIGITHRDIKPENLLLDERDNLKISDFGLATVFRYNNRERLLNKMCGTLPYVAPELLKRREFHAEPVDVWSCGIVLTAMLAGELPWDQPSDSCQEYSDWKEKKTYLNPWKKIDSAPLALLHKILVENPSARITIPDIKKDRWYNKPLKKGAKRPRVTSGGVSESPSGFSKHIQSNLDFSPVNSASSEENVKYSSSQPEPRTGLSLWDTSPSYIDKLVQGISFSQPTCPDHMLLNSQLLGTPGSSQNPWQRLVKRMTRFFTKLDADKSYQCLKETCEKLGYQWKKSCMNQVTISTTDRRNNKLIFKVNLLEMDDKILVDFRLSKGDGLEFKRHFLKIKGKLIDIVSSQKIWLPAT
The assay can be described thus: Inhibition of CHK1 at 10 uM by HTRF assay relative to control. The gist of the method:
as §1

Assay [9] addresses Mitogen-activated protein kinase 8 (Homo sapiens) (UniProt P45983). As to the kind of experiment: Inhibition of JNK1 at 10 uM by HTRF assay relative to control. The procedure, abridged: as §1
Assay [10] has as its target 3-phosphoinositide-dependent protein kinase 1 (Homo sapiens) (UniProt O15530). The assay can be described thus: Inhibition of PDK1 at 10 uM by HTRF assay relative to control.
Assay [11] concerns the target Serine/threonine-protein kinase Chk2 (Homo sapiens) (UniProt O96017). As to the kind of experiment: Inhibition of CHK2 at 10 uM by HTRF assay relative to control. The procedure, abridged: as §1
For assay [12], the target named is Protein kinase C alpha type (Homo sapiens) (UniProt P17252). The assay can be described thus: Inhibition of PKCalpha at 10 uM by HTRF assay relative to control. The gist of the method:
as §1

Assay [13] addresses Tyrosine-protein kinase Fes/Fps (Homo sapiens) (UniProt P07332). As to the kind of experiment: Inhibition of FES at 10 uM by HTRF assay relative to control. The gist of the method: as §1
Assay [14] addresses MAP kinase-activated protein kinase 2 (Homo sapiens) (UniProt P49137). As to the kind of experiment: Inhibition of MAPKAPK2 at 10 uM by HTRF assay relative to control. The gist of the method:
as §1

Assay [15] concerns the target Tyrosine-protein kinase Lck (Homo sapiens) (UniProt P06239). As to the kind of experiment: Inhibition of Lck at 10 uM by HTRF assay relative to control. The gist of the method: as §1
For assay [16], the target named is Ribosomal protein S6 kinase alpha-3 (Homo sapiens) (UniProt P51812). As to the kind of experiment: Inhibition of RSK2 at 10 uM by HTRF assay relative to control. The procedure, abridged:
as §1

The target of assay [17] is Ribosomal protein S6 kinase beta-1 (Homo sapiens) (UniProt P23443). As to the kind of experiment: Inhibition of p70S6K at 10 uM by HTRF assay relative to control. The gist of the method:
as §1

The target of assay [18] is Cyclin-dependent kinase 1 (Homo sapiens) (UniProt P06493). As to the kind of experiment: Inhibition of CDK1 at 10 uM by HTRF assay relative to control. The procedure, abridged:
as §1

Assay [19] addresses Platelet-derived growth factor receptor beta (Homo sapiens) (UniProt P09619). As to the kind of experiment: Inhibition of PDGFRbeta at 10 uM by HTRF assay relative to control. The procedure, abridged:
as §1

For assay [20], the target named is Rho-associated protein kinase 2 (Homo sapiens) (UniProt O75116). The assay can be described thus: Inhibition of ROCK2 at 10 uM by HTRF assay relative to control. The gist of the method: as §1

Chain of Fibroblast growth factor receptor 1 (Homo sapiens) (P11362 22-822 limits assumed): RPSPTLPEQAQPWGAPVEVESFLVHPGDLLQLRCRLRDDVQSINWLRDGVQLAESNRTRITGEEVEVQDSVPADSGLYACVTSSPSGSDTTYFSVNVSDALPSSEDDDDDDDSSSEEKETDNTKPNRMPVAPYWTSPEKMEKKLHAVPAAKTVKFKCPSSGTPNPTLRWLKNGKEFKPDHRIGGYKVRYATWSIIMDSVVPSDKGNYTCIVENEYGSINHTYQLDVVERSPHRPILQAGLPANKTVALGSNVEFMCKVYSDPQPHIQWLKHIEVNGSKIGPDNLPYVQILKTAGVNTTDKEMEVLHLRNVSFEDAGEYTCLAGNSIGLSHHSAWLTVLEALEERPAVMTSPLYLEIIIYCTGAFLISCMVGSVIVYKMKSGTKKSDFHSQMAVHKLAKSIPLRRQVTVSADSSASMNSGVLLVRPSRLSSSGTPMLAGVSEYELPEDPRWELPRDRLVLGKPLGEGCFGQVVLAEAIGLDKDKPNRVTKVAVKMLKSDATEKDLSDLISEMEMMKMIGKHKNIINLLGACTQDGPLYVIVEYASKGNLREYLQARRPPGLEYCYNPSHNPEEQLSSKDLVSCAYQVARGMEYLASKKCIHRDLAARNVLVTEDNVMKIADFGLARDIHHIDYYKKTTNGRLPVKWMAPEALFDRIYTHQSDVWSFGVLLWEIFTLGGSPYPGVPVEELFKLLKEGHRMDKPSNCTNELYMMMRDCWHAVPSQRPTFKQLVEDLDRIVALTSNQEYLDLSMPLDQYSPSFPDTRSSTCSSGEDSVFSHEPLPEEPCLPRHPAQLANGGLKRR
Chain of Insulin-like growth factor 1 receptor (Homo sapiens) (P08069 31-736 limits assumed): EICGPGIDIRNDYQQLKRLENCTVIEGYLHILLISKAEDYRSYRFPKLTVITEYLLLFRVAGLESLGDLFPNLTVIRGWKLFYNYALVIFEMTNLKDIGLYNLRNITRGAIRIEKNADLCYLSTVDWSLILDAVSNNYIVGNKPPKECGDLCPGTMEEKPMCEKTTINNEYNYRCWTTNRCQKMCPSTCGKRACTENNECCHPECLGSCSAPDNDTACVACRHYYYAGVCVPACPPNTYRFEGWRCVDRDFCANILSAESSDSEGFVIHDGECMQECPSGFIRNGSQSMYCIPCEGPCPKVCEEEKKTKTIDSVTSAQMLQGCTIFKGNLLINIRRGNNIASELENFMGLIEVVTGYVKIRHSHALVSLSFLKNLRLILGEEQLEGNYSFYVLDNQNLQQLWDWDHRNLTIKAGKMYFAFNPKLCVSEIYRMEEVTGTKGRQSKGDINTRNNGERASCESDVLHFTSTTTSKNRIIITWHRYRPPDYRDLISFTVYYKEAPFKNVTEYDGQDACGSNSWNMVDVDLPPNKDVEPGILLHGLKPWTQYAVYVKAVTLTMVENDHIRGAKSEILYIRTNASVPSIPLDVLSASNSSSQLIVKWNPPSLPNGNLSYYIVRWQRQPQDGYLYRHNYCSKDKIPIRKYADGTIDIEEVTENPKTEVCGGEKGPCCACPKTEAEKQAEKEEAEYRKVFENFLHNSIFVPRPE
Chain of Insulin-like growth factor 1 receptor (Homo sapiens) (P08069 741-1367 limits assumed): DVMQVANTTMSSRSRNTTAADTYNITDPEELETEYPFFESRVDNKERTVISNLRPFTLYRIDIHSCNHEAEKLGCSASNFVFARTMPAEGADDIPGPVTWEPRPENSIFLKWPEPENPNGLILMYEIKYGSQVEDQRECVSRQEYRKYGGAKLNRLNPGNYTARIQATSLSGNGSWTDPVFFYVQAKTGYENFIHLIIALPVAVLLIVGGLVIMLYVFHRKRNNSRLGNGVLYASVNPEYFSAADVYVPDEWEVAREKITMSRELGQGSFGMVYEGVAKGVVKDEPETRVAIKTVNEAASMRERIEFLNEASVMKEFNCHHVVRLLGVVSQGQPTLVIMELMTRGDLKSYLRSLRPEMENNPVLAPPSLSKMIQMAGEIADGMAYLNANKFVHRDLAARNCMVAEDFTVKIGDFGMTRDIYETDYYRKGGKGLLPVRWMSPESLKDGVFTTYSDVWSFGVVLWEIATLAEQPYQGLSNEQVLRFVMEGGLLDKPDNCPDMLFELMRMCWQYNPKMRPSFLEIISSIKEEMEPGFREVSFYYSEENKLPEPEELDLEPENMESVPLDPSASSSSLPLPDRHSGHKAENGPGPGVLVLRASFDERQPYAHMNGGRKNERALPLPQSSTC
Chain of Serine/threonine-protein kinase Chk2 (Homo sapiens) (O96017 whole entry): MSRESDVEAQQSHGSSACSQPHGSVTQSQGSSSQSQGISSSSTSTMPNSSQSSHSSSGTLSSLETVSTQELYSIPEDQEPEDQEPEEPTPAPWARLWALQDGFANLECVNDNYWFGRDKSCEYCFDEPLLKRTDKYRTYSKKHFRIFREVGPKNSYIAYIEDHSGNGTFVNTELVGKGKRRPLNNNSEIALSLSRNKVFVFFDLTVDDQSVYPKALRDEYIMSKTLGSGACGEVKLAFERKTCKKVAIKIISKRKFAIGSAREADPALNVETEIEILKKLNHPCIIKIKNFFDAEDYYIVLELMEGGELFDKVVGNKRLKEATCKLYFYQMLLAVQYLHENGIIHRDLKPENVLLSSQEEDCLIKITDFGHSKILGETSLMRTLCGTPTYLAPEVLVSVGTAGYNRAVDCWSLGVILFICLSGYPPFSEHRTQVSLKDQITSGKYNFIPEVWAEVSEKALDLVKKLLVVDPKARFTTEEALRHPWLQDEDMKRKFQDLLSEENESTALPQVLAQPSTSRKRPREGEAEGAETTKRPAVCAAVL
Chain of 3-phosphoinositide-dependent protein kinase 1 (Homo sapiens) (O15530 whole entry, looked up): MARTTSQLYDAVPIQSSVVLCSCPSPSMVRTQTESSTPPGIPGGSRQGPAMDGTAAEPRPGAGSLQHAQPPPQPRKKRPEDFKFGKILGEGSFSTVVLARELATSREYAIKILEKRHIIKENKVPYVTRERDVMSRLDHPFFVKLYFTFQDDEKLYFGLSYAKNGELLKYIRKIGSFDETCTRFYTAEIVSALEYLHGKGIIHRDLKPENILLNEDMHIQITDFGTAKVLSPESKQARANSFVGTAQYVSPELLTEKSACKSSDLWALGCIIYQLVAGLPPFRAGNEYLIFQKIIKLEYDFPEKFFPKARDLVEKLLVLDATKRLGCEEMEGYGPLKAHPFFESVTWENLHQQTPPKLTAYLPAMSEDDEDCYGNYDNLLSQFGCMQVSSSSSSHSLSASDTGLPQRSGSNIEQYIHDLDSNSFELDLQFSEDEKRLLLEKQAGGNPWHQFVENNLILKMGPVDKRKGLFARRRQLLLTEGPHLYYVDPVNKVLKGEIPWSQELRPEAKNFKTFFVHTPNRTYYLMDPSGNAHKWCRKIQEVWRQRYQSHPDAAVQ
Chain of Tyrosine-protein kinase Lck (Homo sapiens) (P06239 2-509 limits assumed): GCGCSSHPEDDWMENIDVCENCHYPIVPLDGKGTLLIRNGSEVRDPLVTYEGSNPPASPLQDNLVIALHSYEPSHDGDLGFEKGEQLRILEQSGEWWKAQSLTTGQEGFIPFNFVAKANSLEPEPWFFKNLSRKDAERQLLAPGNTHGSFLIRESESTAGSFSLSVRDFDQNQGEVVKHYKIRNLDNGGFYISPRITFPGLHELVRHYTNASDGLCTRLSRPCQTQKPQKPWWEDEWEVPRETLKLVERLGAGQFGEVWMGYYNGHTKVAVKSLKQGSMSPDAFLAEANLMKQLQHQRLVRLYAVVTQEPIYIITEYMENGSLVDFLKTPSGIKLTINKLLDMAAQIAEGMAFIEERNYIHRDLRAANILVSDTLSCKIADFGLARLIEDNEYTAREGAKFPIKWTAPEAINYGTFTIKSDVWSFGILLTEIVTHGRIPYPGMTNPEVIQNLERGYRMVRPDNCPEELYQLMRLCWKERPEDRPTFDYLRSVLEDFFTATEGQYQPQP
Chain of High affinity nerve growth factor receptor (Homo sapiens) (P04629 33-796 limits assumed): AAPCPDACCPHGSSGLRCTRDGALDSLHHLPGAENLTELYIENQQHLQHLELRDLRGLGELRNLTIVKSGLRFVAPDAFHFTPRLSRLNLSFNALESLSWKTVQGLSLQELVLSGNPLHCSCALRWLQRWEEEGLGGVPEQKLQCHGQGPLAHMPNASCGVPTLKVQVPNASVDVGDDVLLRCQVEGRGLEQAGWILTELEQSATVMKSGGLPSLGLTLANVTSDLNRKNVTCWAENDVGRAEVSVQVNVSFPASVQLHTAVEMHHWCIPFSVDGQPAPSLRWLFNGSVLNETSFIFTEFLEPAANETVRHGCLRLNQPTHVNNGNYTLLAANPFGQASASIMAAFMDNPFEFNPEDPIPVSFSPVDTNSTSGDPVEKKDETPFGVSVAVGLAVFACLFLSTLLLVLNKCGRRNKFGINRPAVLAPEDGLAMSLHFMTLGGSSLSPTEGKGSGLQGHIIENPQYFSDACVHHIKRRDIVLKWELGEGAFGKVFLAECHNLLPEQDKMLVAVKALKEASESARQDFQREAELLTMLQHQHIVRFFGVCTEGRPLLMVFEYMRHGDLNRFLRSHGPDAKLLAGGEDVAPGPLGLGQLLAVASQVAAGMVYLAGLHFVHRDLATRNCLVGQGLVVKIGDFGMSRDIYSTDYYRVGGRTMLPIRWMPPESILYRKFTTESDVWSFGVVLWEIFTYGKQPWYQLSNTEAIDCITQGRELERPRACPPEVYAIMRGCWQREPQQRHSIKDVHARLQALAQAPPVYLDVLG

For orientation: inhibition means the change of the read-out against control, counted positive when it falls. Consider `COc1cccc(Nc2cc(N3CCC[C@H]3C(=O)NCCc3ccc(O)cc3)nc(N)n2)c1`, for which the inhibition in assay [1] turned out to be 0%; in [2] it was 7%; in [3], 0%; in assay [4], 5%; in assay [5], 9%; in [6], 7%. For the same molecule, the inhibition turned out to be 4% in [7]; 2% in assay [8]; 1% in assay [9]; 0% in assay [10]; 0% in assay [11]; 0% in assay [12]. Besides, the inhibition in assay [13] was 4%; in assay [14], 0%; in assay [15], 0%; in assay [16], 0%; in assay [17] it was 7%; in [18], 0%. The inhibition in assay [19] and in assay [20] was 0% in each case.
As to `Cc1cccc(Nc2nccc3c2CN(C(=O)c2cc(C)n(C)c2C)CC3)c1`, the inhibition turned out to be 0% in assay [1]; 0% in assay [2]; 0% in [3]; 4% in assay [4]; 1% in assay [5]; 4% in assay [6]. Besides, the inhibition in [7] was 0%; in assay [8], 3%; in assay [9] it was 0%; in assay [10] it was 0%; in assay [11] it was 0%; in [12], 1%. Further, the inhibition in assay [13] came out at 2%; in assay [14] it was 0%; in [15] it was 0%; in assay [16], 0%; in assay [17], 6%; in assay [18] it was 0%. The figures for the inhibition in [19] and in assay [20] were 5% and 0%, respectively.
As for `O=C(COc1ccccc1)N1CCN(c2nccc(Nc3ccc4ncsc4c3)n2)CC1`, the inhibition in assay [1] amounted to 0%; in [2] it was 16%; in assay [3] it was 0%; in assay [4], 14%; in assay [5], 49%; in assay [6], 9%. Besides, the inhibition in assay [7] was 10%; in [8] it was 4%; in assay [9], 34%; in assay [10], 0%; in assay [11] it was 6%; in assay [12], 0%. Moreover, the inhibition in assay [13] turned out to be 18%; in assay [14], 0%; in [15], 22%; in assay [16], 0%; in assay [17], 15%; in assay [18], 0%. Also, the inhibition in assay [19] turned out to be 30%; in assay [20], 7%.
Turning to `CC(=O)CCCCC(=O)N1CCN(c2nccc(Oc3cccc(C)c3)n2)CC1`, the inhibition in assay [1] was 0%; in assay [2], 11%; in assay [3], 0%; in assay [4] it was 0%; in assay [5] it was 9%; in [6] it was 0%. The inhibition was 4% in assay [7]; 4% in assay [8]; 8% in [9]; 2% in assay [10]; 0% in [11]; 0% in assay [12]. Further, the inhibition in [13] was 16%; in assay [14] it was 1%; in assay [15], 0%; in [16], 0%; in [17] it was 3%; in assay [18] it was 0%. The inhibition stood at 4% in assay [19] and 0% in [20].
For the molecule `COC[C@@H]1CCCN1C(=O)[C@@H]1CCCN1c1nccc(Nc2ccccc2)n1`, the inhibition in assay [1] is 0%; in assay [2], 0%; in assay [3], 0%; in assay [4], 0%; in assay [5] it was 15%; in [6], 8%. The inhibition came out at 6% in assay [7]; 1% in [8]; 0% in assay [9]; 1% in assay [10]; 3% in assay [11]; 0% in assay [12]. Moreover, the inhibition is 8% in assay [13]; 1% in assay [14]; 0% in assay [15]; 0% in assay [16]; 8% in [17]; 3% in [18]. The inhibition was found to be 8% in assay [19] and 3% in [20].
Consider `COc1cccc(Nc2cc(N3CCC[C@H]3C(=O)NCCN3CCCCC3)nc(N)n2)c1`, for which the inhibition in [1] is 0%; in assay [2], 0%; in [3], 1%; in assay [4], 2%; in [5] it was 0%; in assay [6] it was 8%. Further, the inhibition was 6% in [7]; 3% in [8]; 10% in assay [9]; 0% in assay [10]; 0% in assay [11]; 5% in assay [12]. Further, the inhibition in assay [13] is 4%; in assay [14] it was 0%; in [15], 0%; in assay [16], 0%; in assay [17] it was 14%; in assay [18] it was 0%. Also, the results for the inhibition in [19] and in [20] were 8% and 0%, respectively.
Take `Nc1nc(N2CCOCC2)cc(N2CCC(C(=O)NCc3cccs3)CC2)n1`: the inhibition stood at 0% in assay [1]; 11% in assay [2]; 0% in assay [3]; 0% in assay [4]; 5% in assay [5]; 9% in assay [6]. The inhibition in assay [7] worked out at 5%; in [8], 1%; in [9], 0%; in [10], 0%; in assay [11], 0%; in [12] it was 0%. Besides, the inhibition in [13] was determined as 9%; in assay [14] it was 0%; in [15], 0%; in [16] it was 0%; in assay [17] it was 7%; in assay [18] it was 0%. Also, the values for the inhibition in assay [19] and in assay [20] were 8% and 1%, respectively.
Turning to `COc1ccc(NC(=O)Cc2ccc(Nc3cc(N(C)c4cccc(C)c4)ncn3)cc2)cn1`, the inhibition came out at 0% in [1]; 16% in [2]; 6% in assay [3]; 5% in assay [4]; 2% in assay [5]; 10% in assay [6]. Also, the inhibition in assay [7] is 0%; in assay [8] it was 4%; in [9], 4%; in [10], 1%; in assay [11], 1%; in assay [12] it was 0%. Further, the inhibition worked out at 0% in assay [13]; 0% in assay [14]; 0% in [15]; 0% in assay [16]; 6% in [17]; 0% in assay [18]. In addition, the inhibition turned out to be 22% in assay [19] and 0% in [20].
